One series has as its target Histone deacetylase 3 (Homo sapiens, UniProt O15379). The series is described as follows: Inhibition of recombinant full length HDAC3 (unknown origin) using Ac-peptide-AMC as substrate preincubated for 15 mins followed by substrate addition and measured after 1 hr by fluorescence assay.
The subject of series [1] is MV4-11. The series is described as follows: Induction of apoptosis in human MV4-11 cells assessed as early apoptotic cells at 10 nM after 48 hrs by Annexin V-FITC/propidium iodide staining-based flow cytometric analysis (reference value: 10.7%). It is filed as functional. (In general: Flow cytometry measures light scatter and fluorescence of single cells or particles in a stream.)

Series [2] concerns the target Polyamine deacetylase HDAC10 (Homo sapiens, UniProt Q969S8). Description: Inhibition of recombinant full length N-terminal FLAG-tagged human HDAC10 expressed in baculovirus infected sf9 cells using Ac-peptide-AMC as substrate preincubated for 15 mins followed by substrate addition and measured after 1 hr by fluorescence assay.
Series [3] concerns MV4-11. The series is described as follows: Induction of apoptosis in human MV4-11 cells assessed as late apoptotic cells at 80 nM after 48 hrs by Annexin V-FITC/propidium iodide staining-based flow cytometric analysis (reference value: 5.03%). In kind it is functional.
The test system of series [4] is MV4-11. Description: Cell cycle arrest in human MV4-11 cells assessed as accumulation at G0/G1 phase at 2.5 nM after 24 hrs by propidium iodide/RNase staining-based FACS analysis (reference value: 44.79%). In kind it is functional.
In series [5] the test system is MV4-11. The series is described as follows: Induction of apoptosis in human MV4-11 cells assessed as necrotic cells at 160 nM after 48 hrs by Annexin V-FITC/propidium iodide staining-based flow cytometric analysis (reference value: 0.17%). In kind it is functional.
In series [6] the test system is MV4-11. The series is described as follows: Induction of apoptosis in human MV4-11 cells assessed as necrotic cells at 80 nM after 48 hrs by Annexin V-FITC/propidium iodide staining-based flow cytometric analysis (reference value: 0.17%). It is filed as functional.
Series [7] concerns MV4-11. Description: Cell cycle arrest in human MV4-11 cells assessed as accumulation at S phase at 1.25 nM after 24 hrs by propidium iodide/RNase staining-based FACS analysis (reference value: 36.42%). It is filed as functional.
Series [8] in a line: Toxicity against NOD/SCID mouse xenografted with human MM1S cells assessed as mouse survival at 10 mg/kg, iv administered every 2 days for 5 days. In kind it is organism-based. The settings on record: in vivo. In short, it runs like this: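 Female NOD/SCID mice, 5-6 weeks old, received 10^7 MM1S cells in 100 μL serum-free RPMI 1640 s.c. into the right flank. At 100-200 mm3 tumours they were randomised, 6 mice per group. Tumours were measured by caliper every 2 days. At the end, tumours were excised and weighed. Survivors are reported per group.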

The nature of series [9]: Toxicity against NOD/SCID mouse xenografted with human MV4-11 cells assessed as effect on body weight at 10 mg/kg, iv administered every 2 days for 6 days. In kind it is organism-based. Particulars: in vivo. In short, it runs like this:
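MV4-11 cells (10^7 in 100 μL serum-free IMDM) were injected s.c. into the right flank of female NOD/SCID mice aged 5-6 weeks. Groups of 6 were randomised at 100-200 mm3. Dosing was i.v. every 2 days in physiological saline containing 2.5% DMSO and 10% cyclodextrin, pH 9. Tumours were measured by caliper every 2 days. Survivors were counted.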

The subject of series [10] is MV4-11. Description: Induction of apoptosis in human MV4-11 cells assessed as necrotic cells at 20 nM after 48 hrs by Annexin V-FITC/propidium iodide staining-based flow cytometric analysis (reference value: 0.17%). In kind it is functional.
Series [11] has as its system MV4-11. The series is described as follows: Cell cycle arrest in human MV4-11 cells assessed as accumulation at G2/M phase at 5 nM after 24 hrs by propidium iodide/RNase staining-based FACS analysis (reference value: 18.79%). In kind it is functional.
Series [12] deals with MM1.S. The series is described as follows: Induction of apoptosis in human MM1S cells assessed as late apoptotic cells at 10 nM after 48 hrs by Annexin V-FITC/propidium iodide staining-based flow cytometric analysis (reference value: 0.42%). It is filed as functional.
The subject of series [13] is MM1.S. Description: Induction of apoptosis in human MM1S cells assessed as early apoptotic cells at 10 nM after 48 hrs by Annexin V-FITC/propidium iodide staining-based flow cytometric analysis (reference value: 0.38%). It is filed as functional.
Series [14] deals with MV4-11. The series is described as follows: Induction of apoptosis in human MV4-11 cells assessed as early apoptotic cells at 160 nM after 48 hrs by Annexin V-FITC/propidium iodide staining-based flow cytometric analysis (reference value: 10.7%). In kind it is functional.
In series [15] the target is T1, Serine/threonine-protein kinase mTOR (Homo sapiens, UniProt P42345). The series is described as follows: Inhibition of mTOR in human MV4-11 cells assessed as decrease in p70S6K phosphorylation at Thr 389 residues at 0.01 to 10 uM after 24 hrs by Western blot analysis. In kind it is cell-based. In short, it runs like this: (§1)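 Treatment of MV4-11 cells lasted 24 h at 0.01, 0.1, 1 and 10 μM. Lysis in RIPA buffer and BCA quantitation, then 30 μg protein by SDS-PAGE, PVDF transfer, 5% milk block, primary antibody overnight at 4 °C, HRP secondary 1 h and ECL detection. p-p70S6K (T389), p-4EBP1 (S65), p-Akt (S473) and p-ERK were probed.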
(A western blot detects proteins with antibodies after separation by electrophoresis.)

Series [16] relates to MV4-11. Description: Induction of apoptosis in human MV4-11 cells assessed as early apoptotic cells at 320 nM after 48 hrs by Annexin V-FITC/propidium iodide staining-based flow cytometric analysis (reference value: 10.7%). In kind it is functional.
Series [17] deals with MV4-11. The series is described as follows: Antitumor activity against human MV4-11 cells xenografted in NOD/SCID mouse assessed as tumor growth inhibition at 10 mg/kg, iv administered every 2 days for 6 days and measured every 2 days post last dose by caliper method relative to control. It is filed as functional. Particulars: MV4-11, iv, read-out: TGI. In short, it runs like this: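 Female NOD/SCID mice aged 5-6 weeks received 10^7 MV4-11 cells in 100 μL serum-free IMDM s.c. into the right flank. At 100-200 mm3 the mice were randomized, 6 per group. Dosing was i.v. at 10 mg/kg every 2 days, in saline with 2.5% DMSO and 10% cyclodextrin at pH 9. Tumours were measured by caliper every 2 days, with volume = length × width² × 0.5, and were weighed at sacrifice.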
In general terms: In xenograft studies the graft and the host belong to different species.

The target of series [18] is Histone deacetylase 1/2/3 (Homo sapiens) (UniProt Q13547+O15379+Q92769). The series is described as follows: Inhibition of HDAC1/2/3 in human MV4-11 cells assessed as increase in H3 acetylation after 6 hrs by Western blot analysis. It is filed as cell-based. In short, it runs like this: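 MV4-11 cells treated 6 h at 0.01, 0.1 or 1 μM. Whole-cell protein extracted in RIPA buffer and quantified by BCA. 30 μg protein run on SDS-PAGE and transferred to PVDF. Blocked 1 h in 5% milk, primary antibody overnight at 4 °C, HRP secondary 1 h, ECL detection. Acetyl-histone H3 and acetyl-α-tubulin probed, with GAPDH as loading control.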

The target in another series is Histone deacetylase 9 (Homo sapiens, UniProt Q9UKV0). The series is described as follows: Inhibition of recombinant full length C-terminal His-tagged human HDAC9 expressed in baculovirus expression system using Ac-peptide-AMC as substrate preincubated for 15 mins followed by substrate addition and measured after 1 hr by fluorescence assay.
Chain of Histone deacetylase 9 (Q9UKV0 whole entry): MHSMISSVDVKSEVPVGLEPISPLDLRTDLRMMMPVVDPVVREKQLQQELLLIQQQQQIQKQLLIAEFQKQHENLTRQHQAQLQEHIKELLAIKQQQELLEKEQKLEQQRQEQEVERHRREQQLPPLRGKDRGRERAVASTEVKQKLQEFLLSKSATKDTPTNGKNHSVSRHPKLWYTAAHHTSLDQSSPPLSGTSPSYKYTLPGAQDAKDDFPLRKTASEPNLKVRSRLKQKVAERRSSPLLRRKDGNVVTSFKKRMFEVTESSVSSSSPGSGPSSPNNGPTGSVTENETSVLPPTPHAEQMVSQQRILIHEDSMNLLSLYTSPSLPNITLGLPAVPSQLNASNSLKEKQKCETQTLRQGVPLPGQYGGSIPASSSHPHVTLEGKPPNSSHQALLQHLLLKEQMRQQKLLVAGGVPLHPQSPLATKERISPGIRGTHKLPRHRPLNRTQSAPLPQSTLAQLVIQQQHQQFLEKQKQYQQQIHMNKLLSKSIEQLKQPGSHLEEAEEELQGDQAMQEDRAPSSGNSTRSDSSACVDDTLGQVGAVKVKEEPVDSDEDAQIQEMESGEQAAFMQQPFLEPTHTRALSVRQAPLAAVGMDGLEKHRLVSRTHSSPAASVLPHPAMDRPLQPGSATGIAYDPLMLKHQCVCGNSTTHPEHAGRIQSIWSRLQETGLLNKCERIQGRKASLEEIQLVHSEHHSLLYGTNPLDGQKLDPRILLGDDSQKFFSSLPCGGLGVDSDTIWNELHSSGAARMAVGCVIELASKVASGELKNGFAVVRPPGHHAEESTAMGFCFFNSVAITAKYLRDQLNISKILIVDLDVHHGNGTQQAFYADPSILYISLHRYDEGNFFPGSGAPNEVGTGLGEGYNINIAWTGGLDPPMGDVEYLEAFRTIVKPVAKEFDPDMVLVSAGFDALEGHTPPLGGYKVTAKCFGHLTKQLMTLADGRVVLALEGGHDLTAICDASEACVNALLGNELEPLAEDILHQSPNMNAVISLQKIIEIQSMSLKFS
In series [19] the test system is MV4-11. Description: Induction of apoptosis in human MV4-11 cells assessed as viable cells at 40 nM after 48 hrs by Annexin V-FITC/propidium iodide staining-based flow cytometric analysis (reference value: 84.1%). It is filed as functional. Particulars: MV4-11, 48 h, read-out: Activity.
Series [20] has as its target T1, Serine/threonine-protein kinase mTOR. The series is described as follows: Inhibition of mTOR in human MV4-11 cells assessed as decrease in ERK phosphorylation after 24 hrs by Western blot analysis. In kind it is cell-based. In short, it runs like this:
as §1

Calls of active or inactive are those of the source. No cut-off for these calls is given here. Some results are limits rather than exact numbers.

Chain of Polyamine deacetylase HDAC10 (Q969S8 whole entry): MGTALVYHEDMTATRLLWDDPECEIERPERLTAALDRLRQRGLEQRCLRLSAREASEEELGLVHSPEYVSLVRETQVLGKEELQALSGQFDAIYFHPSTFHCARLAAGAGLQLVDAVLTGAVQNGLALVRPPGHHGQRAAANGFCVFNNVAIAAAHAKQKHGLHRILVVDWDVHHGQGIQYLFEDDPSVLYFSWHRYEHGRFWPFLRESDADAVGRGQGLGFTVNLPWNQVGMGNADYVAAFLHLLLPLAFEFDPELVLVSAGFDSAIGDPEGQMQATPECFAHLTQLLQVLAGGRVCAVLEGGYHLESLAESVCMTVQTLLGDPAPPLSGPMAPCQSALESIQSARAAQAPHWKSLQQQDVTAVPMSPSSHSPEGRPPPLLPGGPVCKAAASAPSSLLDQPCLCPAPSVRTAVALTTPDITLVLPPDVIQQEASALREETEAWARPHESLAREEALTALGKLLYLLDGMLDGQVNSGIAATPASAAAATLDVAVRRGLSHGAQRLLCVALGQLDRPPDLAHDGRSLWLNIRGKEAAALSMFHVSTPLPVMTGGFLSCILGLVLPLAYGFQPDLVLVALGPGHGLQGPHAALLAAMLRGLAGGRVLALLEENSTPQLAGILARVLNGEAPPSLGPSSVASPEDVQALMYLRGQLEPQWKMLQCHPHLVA
Chain of Histone deacetylase 3 (O15379 whole entry): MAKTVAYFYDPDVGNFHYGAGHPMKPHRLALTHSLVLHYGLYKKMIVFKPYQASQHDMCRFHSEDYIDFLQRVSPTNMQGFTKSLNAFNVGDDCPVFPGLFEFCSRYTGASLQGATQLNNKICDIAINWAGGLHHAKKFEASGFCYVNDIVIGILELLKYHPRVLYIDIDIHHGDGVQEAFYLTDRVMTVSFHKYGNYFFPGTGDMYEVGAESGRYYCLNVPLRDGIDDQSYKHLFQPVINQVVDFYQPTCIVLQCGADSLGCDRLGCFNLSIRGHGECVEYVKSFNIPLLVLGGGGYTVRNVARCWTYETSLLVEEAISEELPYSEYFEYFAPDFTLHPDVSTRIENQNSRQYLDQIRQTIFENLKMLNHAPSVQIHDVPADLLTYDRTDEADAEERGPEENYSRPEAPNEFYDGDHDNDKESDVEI

As for `C[C@@H]1CN(C(=O)Nc2ccc(-c3nc(N4CCOCC4)c4cnn(CCCCCCC(=O)NO)c4n3)cc2)CCO1`, the figures for the IC50 (on Histone deacetylase 3; in [2]; on Histone deacetylase 9) were 1.47 nM, 0.58 nM and greater than 1000 nM, respectively. Further, the Activity in the series with MV4-11 [1] was 14.8%; with MV4-11 [3], 56.5%; with MV4-11 [4], 48.03%; in the series on MV4-11 [5] it was 1.13%; in the series with MV4-11 [6] it was 1.86%; in the series with MV4-11 [7], 34.16%. Further, the Activity entry in series [8] is on record as “Non-Toxic”; in series [9], “Non-Toxic”; with MV4-11 [10] it was 2.84%; in the series with MV4-11 [11], 13.99%; in the series on MM1.S [12], 1.49%; with MM1.S [13], 3.09%. In addition, the results for the Activity with MV4-11 [14] and with MV4-11 [16] were 34.7% and 27.5%, respectively. The inhibition result in [15] is “Active”. For the same compound, the inhibition in vivo at 10 mg/kg in the series on MV4-11 [17] was 53.1%. Besides, the inhibition entry in series [18] and in series [20] was “Dose-dependent effect” each time. Moreover, in the series with MV4-11 [19], the viability at 0.04 µM is 2.99%.

For orientation: IC50 means the concentration at which inhibition is half-maximal.

The values above are taken from ChEMBL document CHEMBL4411315, “Discovery of Novel Dual Histone Deacetylase and Mammalian Target of Rapamycin Target Inhibitors as a Promising Strategy for Cancer Therapy” (J Med Chem, 2019).
